From ChEMBL document CHEMBL1141852, “Two auronols from Pseudolarix amabilis” (1999)
≈ marks a conversion by molar mass, not a printed value. Calls of active or inactive are those of the source. The calls are words filed in the database; no cut-off is given here.

Tests used:
Candida albicans = assay: Antimicrobial activity against Candida albicans; format: functional
Method in brief: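 Broth microdilution in 96-well plates. Inoculum was a 24 h Candida albicans culture diluted in Sabouraud dextrose broth. Incubation was at 30 or 37 °C. MIC was taken as the lowest concentration giving at least 80% growth inhibition.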

[1] = system: Trichophyton mentagrophytes; assay: Antimicrobial activity against Trichophyton mentagrophytes; format: functional
Method in brief: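 Microdilution in 96-well plates. The Trichophyton mentagrophytes inoculum was spores scraped from fungal growth into Mycophil broth. Pure compounds were tested at final 50 down to 0.20 µg/mL in twofold steps. Incubation was at 30 or 37 °C. MIC was taken as the lowest concentration inhibiting at least 80% of growth.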

Molecule `COC(=O)C1=CC[C@@]23CC[C@@H]([C@@](C)(/C=C/C=C(\C)C(=O)O)OC2=O)[C@@]3(OC(C)=O)CC1` [PSEUDOLARIC ACID B] has an MFC (Candida albicans) of 6.25 µg/mL (≈ 14.5 µM) and an MIC (Candida albicans) of 3.12 µg/mL (≈ 7.23 µM).
In the case of `CC(=O)O[C@]12CCC(C)=CC[C@]13CC[C@H]2[C@@](C)(/C=C/C=C(\C)C(=O)O[C@@H]1O[C@H](CO)[C@@H](O)[C@H](O)[C@H]1O)OC3=O`, the Activity [1] is reported as “inactive” and the Activity (Candida albicans) is reported as “inactive”.
`O=C1c2c(O)cc(O)cc2OC1(O)Cc1cc(O)c(O)c(O)c1` (configuration not stated) was tested, and the Activity [1] was “inactive” and the Activity (Candida albicans) was “inactive”.
With `C[C@@H]1[C@H](O)[C@@H](C)/C=C/C=C/C=C/C=C/C=C/C=C/C=C/[C@H](O[C@@H]2O[C@H](C)[C@@H](O)[C@H](N)[C@@H]2O)C[C@@H]2O[C@](O)(C[C@@H](O)C[C@@H](O)[C@H](O)CC[C@@H](O)C[C@@H](O)CC(=O)O[C@H]1C)C[C@H](O)[C@H]2C(=O)O` [AMPHOTERICIN B] the Activity [1] was “inactive” and the MFC (Candida albicans) was 0.39 µg/mL (≈ 0.422 µM).
In the case of `COC(=O)C1=CC[C@@]23CC[C@@H]([C@@](C)(/C=C/C=C(\C)C(=O)O[C@@H]4O[C@H](CO)[C@@H](O)[C@H](O)[C@H]4O)OC2=O)[C@@]3(OC(C)=O)CC1`, the Activity [1] is reported as “inactive” and the Activity (Candida albicans) is reported as “inactive”.
With `COc1c(O)cc(CC2(O)Oc3cc(O)cc(O)c3C2=O)cc1O` (configuration not stated) the Activity [1] was “inactive” and the Activity (Candida albicans) was “inactive”.
`COC(=O)C1=CC[C@@]23CC[C@@H]([C@@](C)(/C=C/C=C(\C)C(=O)O)OC2=O)[C@@]3(O)CC1` was tested, and the Activity [1] was “inactive” and the Activity (Candida albicans) was “inactive”.
With `C/C(=C\C=C\[C@@]1(C)OC(=O)[C@]23CC=C(C(=O)O)CC[C@]2(O)[C@H]1CC3)C(=O)O` the Activity [1] was “inactive” and the Activity (Candida albicans) was “inactive”.
`O=c1c(O)c(-c2cc(O)c(O)c(O)c2)oc2cc(O)cc(O)c12` [MYRICETIN] showed an MIC [1] of 50 µg/mL (≈ 157 µM).
